Screening data from PubChem BioAssay.
An excerpt weighted towards active compounds, which were near 3.8% of everything screened.
Insulin prom inh = inhibitors of insulin promoter-driven GFP, primary screen, imaging, TRM-6 cells (human fetal islet line), eGFP reporter, cell count; reporter expression induced with tamoxifen; inhibition, % at 2 µM; 130,000 compounds, 0.9% hits; AID 1273, 2008;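 active = inhibition above the mean plus 3 SD, with well images judged a real hit on visual review, cut at about 60% in these data, passing the limit was not always enough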
NPY Y2 blocker = NPY-Y2 receptor antagonists, primary screen, cell-based; inhibition, % at 2.7 µM; NPY-Y2 expressing cells, antagonist mode; 140,000 compounds, 0.99% hits; AID 793, 2007; in the data active = inhibition above about 17%
Target sequence (P49146 whole entry, looked up): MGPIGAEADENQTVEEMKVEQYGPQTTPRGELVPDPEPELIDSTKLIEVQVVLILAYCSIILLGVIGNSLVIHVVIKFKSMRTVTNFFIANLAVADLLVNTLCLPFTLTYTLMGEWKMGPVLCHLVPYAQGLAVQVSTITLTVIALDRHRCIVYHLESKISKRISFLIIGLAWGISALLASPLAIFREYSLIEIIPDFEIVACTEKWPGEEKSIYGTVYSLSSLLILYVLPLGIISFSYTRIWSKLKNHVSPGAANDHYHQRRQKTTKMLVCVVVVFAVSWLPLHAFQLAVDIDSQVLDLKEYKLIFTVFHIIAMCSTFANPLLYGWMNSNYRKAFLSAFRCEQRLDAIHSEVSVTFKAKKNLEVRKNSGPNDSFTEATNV
NPY-Y2 PAM-ag = NPY-Y2 potentiators or agonists, primary screen, cell-based | activation, % at 3.6 µM | cells expressing NPY-Y2, potentiator/agonist read-out | Neuropeptide Y receptor type 2 (Homo sapiens), P49146 | 220,000 compounds, 0.45% hits | AID 1359, 2008; in the data active = activation above about 27%;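 also: cells stimulated with NPY near EC25 plus isoproterenol at EC100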
NPY-Y1 PAM-ag = NPY-Y1 receptor potentiators or agonists, primary screen, cell-based; Neuropeptide Y receptor type 1 (Homo sapiens), P25929; NPY-Y1 expressing cells, potentiator/agonist activation; activation, % at 3.6 µM; 220,000 compounds, 0.37% hits; AID 1304, 2008; in the data active = activation above about 33%, passing the limit was not always enough;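 also: cells stimulated with NPY at EC10 then isoproterenol at EC100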
Target sequence (P25929 whole entry, looked up): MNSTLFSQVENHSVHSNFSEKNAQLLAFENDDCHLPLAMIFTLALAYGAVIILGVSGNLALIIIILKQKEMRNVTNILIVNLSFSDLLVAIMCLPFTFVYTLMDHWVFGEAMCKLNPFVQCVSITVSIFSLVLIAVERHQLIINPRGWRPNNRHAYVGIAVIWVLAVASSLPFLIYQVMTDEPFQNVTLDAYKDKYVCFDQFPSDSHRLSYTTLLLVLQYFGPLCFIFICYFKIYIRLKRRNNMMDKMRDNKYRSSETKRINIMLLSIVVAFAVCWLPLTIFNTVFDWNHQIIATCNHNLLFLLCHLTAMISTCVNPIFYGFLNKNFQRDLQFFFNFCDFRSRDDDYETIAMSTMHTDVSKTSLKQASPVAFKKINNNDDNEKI
RAM network inh = inhibitors of the yeast RAM network, primary screen, dse1pr::URA3 reporter, 5-FOA selection; S. cerevisiae dse1pr::URA3 reporter, 5-FOA growth OD615, 2 d; analog-sensitive cbk1-as2 kinase mutant strain; inhibition, % at 50 µM; 190,000 compounds, 1.8% hits; AID 868, 2007;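 active = inhibition above a set limit, 3 SD over mean compound inhibition, cut at about 8.4% in these data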;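 also: inhibition rescues growth on 5-FOA so higher OD means more RAM inhibition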
NPY-Y1 antag = NPY-Y1 receptor antagonists, primary screen, cell-based; Neuropeptide Y receptor type 1 (Homo sapiens), P25929; AID 1040, 2008; inhibition, % at 3.6 µM; 200,000 compounds, 1% hits; HEK293-CNG Y1 cells, membrane potential fluorescence; NPY at EC95, then isoproterenol;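 active = inhibition above the campaign mean inhibition of all tested compounds plus 3 SD, cut at about 20% in these data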
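Material: HEK293 Y1/CNG channel cell line | Also added: NPY (25 nM), isoproterenol (1 µM), Ro 20-1724 (25 µM) | Compound: One concentration, 3.6 µM, in 0.4% DMSO | Schedule: 3 h dye uptake, 1 h room-temperature compound, 45 min post-isoproterenol | Signal: Membrane-potential fluorescent dye readout | Read-out: % inhibition of NPY effect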
NPY-Y2 pot conf = NPY-Y2 potentiators or agonists, confirmation, cell-based; cell-based NPY-Y2 potentiator/agonist assay; shares compounds with NPY-Y2 PAM-ag; 450 compounds, 20% hits; activation, % at 3.6 µM; in the data active = activation above about 33%
NPY-Y1 potentiator = NPY-Y1 potentiators or agonists, counter-screen for NPY-Y2 potentiator project, cell-based, fluorescence | shares compounds with NPY-Y2 PAM-ag | Y1 HEK293-CNG cells, membrane potential fluorescence | activation, % at 3.6 µM | 450 compounds, 20% hits; in the data active = activation above about 45%;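 also: cells stimulated with submaximal NPY then isoproterenol with phosphodiesterase inhibitor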
NPY-Y1 agonist 2 = NPY-Y1 direct agonists, selectivity assay for NPY-Y2 potentiator project, cell-based, fluorescence | shares compounds with NPY-Y2 PAM-ag | HEK293 Y1-CNGC, membrane potential fluorescence, agonism | activation, % at 3.6 µM | 450 compounds, 37% hits | AID 1702, 2009;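 active = activation above the mean of DMSO-only control wells plus 3 SD, cut at about 18% in these data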;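 also: cells stimulated with 1 µM isoproterenol plus the PDE inhibitor Ro 20-1724; Y1 agonists lower the membrane potential dye signal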
CNGC inh = CNGC cAMP sensor activity inhibitors, counter-screen for NPY-Y2 potentiator project, cell-based, HEK293-CNG parental, membrane potential fluorescence; isoproterenol cAMP; 450 compounds, 32% hits; inhibition, % at 3.6 µM; shares compounds with NPY-Y2 PAM-ag;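 active = inhibition above the control-well mean plus 3 SD of those wells, cut at about 22% in these data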
Y2 agonist ctr = NPY-Y2 direct agonists, counter-screen for NPY-Y2 potentiator project, cell-based, fluorescence | shares compounds with NPY-Y2 PAM-ag | HEK293 Y2/CNGC cells, membrane potential fluorescence, agonist mode | activation, % at 3.6 µM | 450 compounds, 56% hits | AID 1710, 2009;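 active = activation above the mean of solvent-only control wells plus 3 SD, cut at about 10% in these data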;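 also: cells stimulated by isoproterenol with no NPY added so direct agonism is tested; agonism lowers probe fluorescence through less cAMP and CNG channel opening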
A number is an active result; - = inactive; . = not tested or not shown.

SMILES	Insulin prom inh	NPY Y2 blocker	NPY-Y2 PAM-ag	NPY-Y1 PAM-ag	RAM network inh	NPY-Y1 antag	NPY-Y2 pot conf	NPY-Y1 potentiator	NPY-Y1 agonist 2	CNGC inh	Y2 agonist ctr
COc1ccccc1C1/C(=C(/O)c2ccccc2)C(=O)C(=O)N1CC(C)O (stereo not given)	.	-	-	-	-	-	.	.	.	.	.
c1ccc2c(-c3csc(-c4ccncc4)n3)c[nH]c2c1	-	.	33	-	-	-	-	53	51	39	34
CC(C)NC(=S)N=Nc1c(O)[nH]c2ccc([N+](=O)[O-])cc12	.	.	35	-	-	-	-	-	19	-	22
CCn1c(=O)cc(SCC(=O)N2CCN(c3ccccc3OC)CC2)c2ccccc21	.	-	-	-	-	-	.	.	.	.	.
O=C(Cn1cnc([N+](=O)[O-])c1)Nc1cc(Oc2ccc(Cl)cc2Cl)cc([N+](=O)[O-])c1	-	-	34	-	-	-	35	-	31	40	52
Cc1ccc([N+](=O)[O-])cc1N(CC(=O)Nc1ccc(S(=O)(=O)Nc2cccc(C(F)(F)F)c2)cc1)S(C)(=O)=O	-	-	45	-	-	-	43	64	58	51	53
Cc1cccc2sc(NC(=O)C3CCN(S(=O)(=O)c4cc([N+](=O)[O-])ccc4Cl)CC3)nc12	-	-	40.4	-	-	-	-	-	23.7	-	41.4
CC(C)CCNCC(=O)NC(c1ccccc1)c1ccccc1	-	.	-	-	-	-	.	.	.	.	.
COc1ccc(NS(=O)(=O)c2cnc[nH]2)cc1	.	.	30.4	-	-	-	-	-	-	-	-
Cc1ccc(NS(=O)(=O)c2cccc(C(=O)Nc3c(C)n(C)n(-c4ccccc4)c3=O)c2)cc1	.	.	57.8	-	.	.	-	-	-	-	-
O=C(NCCCn1ccnc1)Nc1ccc(Cl)cc1	77	-	103	-	-	-	-	-	-	-	11
CCOc1ccc2nc(NC(=O)CS(=O)(=O)c3ccccc3)sc2c1	-	-	-	-	-	-	.	.	.	.	.
COCCCNC(=O)c1c[nH]c2ccc(S(=O)(=O)N3CCc4ccccc43)cc2c1=O	.	.	33	-	-	-	-	-	-	-	13
Cc1ccc(NC2=Nc3ccccc3CS2)cc1	-	-	36	-	-	-	-	-	-	-	-
CCN(c1ccc(NC(=O)COC(=O)/C=C/c2cccs2)cc1)C(C)C	-	.	-	-	-	-	.	.	.	.	.
CN(CC1CCCO1)S(=O)(=O)c1ccc(C(=O)Nc2nc3cc4c(cc3s2)OCO4)cc1 (stereo not given)	.	-	43.3	-	.	-	-	-	-	-	-
O=C(O)c1ccc(OCc2cn3ccccc3n2)cc1	.	.	101	-	.	.	-	-	-	-	13
CCC(NC(C)C)C(O)c1ccc(O)c(O)c1 (stereo not given)	-	-	65	-	-	-	53	51	67	53	41
O=C(Nc1ccc(Cl)cc1)N1CCCN(c2ccc(C(F)(F)F)cc2[N+](=O)[O-])CC1	.	.	48	-	.	.	47	76	78	60	58
COc1cc(OC)c(NC(=O)CCNS(=O)(=O)c2cc(Br)cnc2N)cc1Cl	-	-	48	-	-	-	-	-	-	-	-
Cc1ccc(C(=O)Nc2nc3ccccc3n2CCN2CCCC2)cc1	.	-	44	-	-	-	50	50	19	39	47
Cc1ccc(-c2c[n+](CC(=O)Nc3ccccc3C)c3n2CCC3)cc1	.	.	-	-	.	.	.	.	.	.	.
CCN(CC)S(=O)(=O)c1cccc(-c2nnc(-c3ccc(C)cc3)o2)c1	-	-	-	-	-	-	.	.	.	.	.
c1ccc(CSc2nc3ncncc3[nH]2)cc1	.	.	47.9	-	.	.	-	-	-	-	19.2
COc1ccc(/C(C)=N/N=C(N)N)c(OC)c1	.	.	-	-	.	.	.	.	.	.	.
SMILES	Insulin prom inh	NPY Y2 blocker	NPY-Y2 PAM-ag	NPY-Y1 PAM-ag	RAM network inh	NPY-Y1 antag	NPY-Y2 pot conf	NPY-Y1 potentiator	NPY-Y1 agonist 2	CNGC inh	Y2 agonist ctr
COc1cccc(OCC(O)CN2CCN(c3ccccc3)CC2)c1 (stereo not given)	.	.	-	-	.	.	.	.	.	.	.
Cc1cc(-c2nn(-c3ccccc3)cc2/C=C2\SC(N)=NC2=O)ccc1OC(C)C	-	-	-	-	-	-	.	.	.	.	.
COc1ccc(N2CCN(CC(O)COc3ccc4c(c3)CCC4)CC2)cc1 (stereo not given)	-	-	-	-	-	-	.	.	.	.	.
Cc1ccc2nc3c(cc(C(=O)NCc4ccco4)c(=N)n3Cc3ccco3)c(=O)n2c1	-	.	-	-	-	-	.	.	.	.	.
CCc1cc[n+](/C(C(=S)Nc2cccc(C)c2)=C(/[O-])c2ccc(C)c([N+](=O)[O-])c2)cc1	.	-	41.7	-	-	-	-	-	-	-	14.7
Cc1nn(Cc2ccccc2Cl)c(C)c1C(=O)N1CCN(c2ccccc2)CC1	-	-	116.3	-	-	-	-	-	-	-	-
O=C(O)CSC1=NC(=Nc2ccc(Cl)cc2)C2(CCCCC2)N1c1cccc(C(=O)O)c1	-	-	-	-	-	-	.	.	.	.	.
OC(COCc1ccco1)CN1CCN(C(c2ccccc2)c2ccccc2)CC1 (stereo not given)	-	-	-	-	-	-	.	.	.	.	.
Cc1cc(C)nc(Oc2ccc(Br)cc2)n1	.	.	91	-	.	.	-	-	-	-	-
Cc1ccc(NC(=O)c2c(C(F)(F)F)nn(C)c2SCc2cccc(C(F)(F)F)c2)cc1C	.	-	-	-	-	-	.	.	.	.	.
Cc1cc(-c2[nH]nc3c2C(c2cccc(O)c2)C(C#N)=C(N)O3)c(C)s1 (stereo not given)	-	-	-	-	-	-	.	.	.	.	.
